Measured values taken from ChEMBL document CHEMBL1157615, “N-methyl phenylalanine-rich peptides as highly versatile blood-brain barrier shuttles” (J Med Chem, 2010).
Numbered stars: 1 amine (or outer) side, 2 acyl side, 3 side chain; on linkers, the order of the positions; unused ones are H or OH. Square brackets hold non-standard residues; d marks the D form. Peptide text beside a SMILES is read from it. * marks the point of attachment. ξ: configuration not given here. 2Nal = N[C@@H](Cc1ccc2ccccc2c1)C(=O)O; NMeF = CN[C@@H](Cc1ccccc1)C(=O)O; ξNip = O=C(C1CCCN([*:1])C1)[*:2]; X1 = NCC(=O)CCC(=O)*; GABA = NCCCC(=O)O

Assays:
[1] = Permeability across artificial membrane assessed as compound transport at 200 uM after 4 hrs by PAMPA using HPLC/MS method; assay type: ADME
How it was run: (§1)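 PAMPA with porcine polar brain lipid extract (20 mg/mL in dodecane) on the filter; 200 μM compound in water with 20% 1-propanol cosolvent in donor, water in acceptor; 4 h at room temperature, saturated humidity, orbital shaking 100 rpm. Donor and acceptor quantified by HPLC-MS against external calibration curves. Pe and % transport from acceptor versus initial donor concentration; retention from mass balance.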

[2] = Permeability across artificial membrane assessed as membrane retention at 200 uM by PAMPA using HPLC/MS method; assay type: ADME; how it was run: as §1
[3] = Effective permeability across artificial membrane at 200 uM by PAMPA using HPLC/MS method; assay type: ADME; details: read-out: permeability; how it was run: as §1
[4] = Apparent permeability in BBMEC; assay type: ADME, Bos taurus; details: cattle
[5] = Apparent permeability in BBMEC assessed as compound transport after 2 hrs; assay type: ADME, Bos taurus; details: cattle
[6] = Apparent permeability in BBMEC assessed as membrane retention; assay type: ADME, cell membranes, Bos taurus; details: cattle

Structure (SMILES) | Activity [1] | Activity [2] | Papp at 200 µM [3] | Papp [4] | Activity [5] | Activity [6]
CC(=O)N1CCC[C@H]1C(=O)N1CCC[C@H]1C(=O)N1CCC[C@H]1C(=O)N1CCC[C@H]1C(N)=O (Ac-PPPP-NH2) | 0% | 0% | – | – | – | –
CC(=O)N1CCC[C@H]1C(=O)N1CCC[C@H]1C(=O)N1CCC[C@H]1C(=O)N1CCC[C@H]1C(=O)N1CCC[C@H]1C(=O)N1CCC[C@H]1C(N)=O (Ac-PPPPPP-NH2) | 0% | 0% | – | – | – | –
CC(=O)N1CCC[C@H]1C(=O)N1CCC[C@H]1C(=O)N1CCC[C@H]1C(=O)N1CCC[C@H]1C(=O)N1CCC[C@H]1C(=O)N1CCC[C@H]1C(=O)N1CCC[C@H]1C(=O)N1CCC[C@H]1C(N)=O (Ac-PPPPPPPP-NH2) | 0% | 0% | – | – | – | –
CC(=O)N1CCC[C@H]1C(=O)N1CCC[C@H]1C(=O)N1CCC[C@H]1C(=O)N1CCC[C@H]1C(=O)N1CCC[C@H]1C(=O)N1CCC[C@H]1C(=O)N1CCC[C@H]1C(=O)N1CCC[C@H]1C(=O)N1CCC[C@H]1C(=O)N1CCC[C@H]1C(N)=O (Ac-PPPPPPPPPP-NH2) | 0% | 0% | – | – | – | –
CC(=O)N1CCC[C@H]1C(=O)N1CCC[C@H]1C(N)=O (Ac-Pro-Pro-NH2) | 0% | 0% | – | – | – | –
CN(C(=O)[C@H](Cc1ccc2ccccc2c1)NC(=O)CCCN)[C@@H](Cc1ccccc1)C(=O)N(C)[C@@H](Cc1ccccc1)C(=O)N(C)[C@@H](Cc1ccccc1)C(N)=O (H-[GABA][2Nal][NMeF][NMeF][NMeF]-NH2) | 0.4% | 18.4% | 0.2 ×10⁻⁶ cm/s | – | – | –
CN(C(=O)CCCN)[C@@H](Cc1ccccc1)C(=O)N(C)[C@@H](Cc1ccccc1)C(=O)N(C)[C@@H](Cc1ccccc1)C(=O)N(C)[C@@H](Cc1ccccc1)C(N)=O (H-[GABA][NMeF][NMeF][NMeF][NMeF]-NH2) | 0.8% | < 1% | 0.4 ×10⁻⁶ cm/s | – | – | –
CN(C(=O)CCC(=O)CN)[C@@H](Cc1ccccc1)C(=O)N(C)[C@@H](Cc1ccccc1)C(=O)N(C)[C@@H](Cc1ccccc1)C(=O)N(C)[C@@H](Cc1ccccc1)C(N)=O (X1-[NMeF][NMeF][NMeF][NMeF]-NH2) | 2.1% | 14.5% | 1 ×10⁻⁶ cm/s | 15 ×10⁻⁶ cm/s | 17.8% | 50.7%
CN(C(=O)[C@H](Cc1ccc2ccccc2c1)NC(=O)C1CCCNC1)[C@@H](Cc1ccccc1)C(=O)N(C)[C@@H](Cc1ccccc1)C(=O)N(C)[C@@H](Cc1ccccc1)C(N)=O (some centres undefined) (ξNip-[2Nal][NMeF][NMeF][NMeF]-NH2) | 2.4% | 23.6% | 1.1 ×10⁻⁶ cm/s | 3.5 ×10⁻⁶ cm/s | 4.1% | 83.8%
CN(C(=O)C1CCCNC1)[C@@H](Cc1ccccc1)C(=O)N(C)[C@@H](Cc1ccccc1)C(=O)N(C)[C@@H](Cc1ccccc1)C(=O)N(C)[C@@H](Cc1ccccc1)C(N)=O (some centres undefined) (ξNip-[NMeF][NMeF][NMeF][NMeF]-NH2) | 2.8% | 4.6% | 1.4 ×10⁻⁶ cm/s | 6.6 ×10⁻⁶ cm/s | 7.9% | 74%
NCC(=O)CCC(=O)O [AMINOLEVULINIC ACID] | 0% | 23% | – | – | – | –
Cn1c(=O)c2c(ncn2C)n(C)c1=O [CAFFEINE] | – | – | – | 16.1 ×10⁻⁶ cm/s | 20.6% | 67.4%
NC(=O)N1c2ccccc2C=Cc2ccccc21 [CARBAMAZEPINE] | 19.3% | < 1% | 11.5 ×10⁻⁶ cm/s | 16.5 ×10⁻⁶ cm/s | 20% | 67.5%
NCCCC(=O)O [GAMMA-AMINOBUTYRIC ACID] | 0% | 5.4% | – | – | – | –
O=C(O)C1CCCNC1 (centres undefined) [NIPECOTIC ACID] | 0% | 52.6% | – | – | – | –
CC(C)NCC(O)COc1cccc2ccccc12 (centres undefined) [PROPRANOLOL] | 13.9% | 17.2% | – | 16.9 ×10⁻⁶ cm/s | 21.2% | 63%
